{"data": "Measurements from different studies", "effect on": "cell growth or viability", "note": "Each line is one published result; the experiments were not run side by side."}
{"SMILES": "O=C(NCc1ccccc1)c1cn(Cc2ccc(C(F)(F)F)cc2)c2ccc(Oc3ccccc3)cc2c1=O", "cell line": "MCF7", "method": "MTT", "time": "24 h", "endpoint": "IC50", "result": "9.4 µM"}
{"SMILES": "CC(C)C[C@@H](NC(=O)[C@H](C)NC(=O)CNC(=O)[C@@H](NC=O)C(C)C)C(=O)N[C@@H](C)C(=O)N[C@@H](C(=O)N[C@H](C(=O)N[C@@H](C(=O)N[C@@H](Cc1c[nH]c2ccccc12)C(=O)N[C@H](CC(C)C)C(=O)N[C@@H](Cc1cccc2[nH]ccc12)C(=O)N[C@H](CC(C)C)C(=O)N[C@@H](Cc1c[nH]c2ccccc12)C(=O)N[C@H](CC(C)C)C(=O)N[C@@H](Cc1c[nH]c2ccccc12)C(=O)NCCO)C(C)C)C(C)C)C(C)C", "cell line": "MCF7", "method": "SRB", "time": "48 h", "endpoint": "GI50", "result": "0.0684 µM"}
{"SMILES": "O=C1CCP(c2ccccc2)CC1", "cell line": "SW-620", "method": "MTT", "time": "72 h", "endpoint": "IC50", "result": "73.7 µM"}
{"SMILES": "O=C(NCc1ccc(O)cc1)c1cn(Cc2ccc(F)cc2)c2ccc(Oc3ccccc3)cc2c1=O", "cell line": "MCF7", "method": "MTT", "time": "24 h", "endpoint": "IC50", "result": "> 500 µM"}
{"SMILES": "CC(C)C[C@@H](NC(=O)[C@H](C)NC(=O)CNC(=O)[C@@H](NC=O)C(C)C)C(=O)N[C@@H](C)C(=O)N[C@@H](C(=O)N[C@H](C(=O)N[C@@H](C(=O)N[C@@H](Cc1c[nH]c2ccccc12)C(=O)N[C@H](CC(C)C)C(=O)N[C@@H](Cc1ccc2[nH]ccc2c1)C(=O)N[C@H](CC(C)C)C(=O)N[C@@H](Cc1c[nH]c2ccccc12)C(=O)N[C@@H](C(=O)N[C@@H](Cc1c[nH]c2ccccc12)C(=O)NCCO)C(C)C)[C@H](C)O)C(C)C)C(C)C", "cell line": "MCF7", "method": "SRB", "time": "48 h", "endpoint": "GI50", "result": "0.878 µM"}
{"SMILES": "N.N.[Cl][Pt][Cl]", "cell line": "MCF7", "method": "MTT", "time": "48 h", "endpoint": "IC50", "result": "27.8 µM"}
{"SMILES": "O=C1CCP(=S)(c2ccccc2)CC1", "cell line": "SW-620", "method": "MTT", "time": "72 h", "endpoint": "IC50", "result": "6.3 µM"}
{"SMILES": "CC[C@H](C)[C@H](NC(=O)[C@H](CCCCN)NC(=O)[C@H](CCCCN)NC(=O)[C@H](CC(C)C)NC(=O)[C@H](CCCCN)NC(=O)[C@H](CCCCN)NC(=O)[C@H](Cc1ccccc1)NC(=O)[C@H](Cc1ccccc1)NC(=O)[C@H](CCCNC(=N)N)NC(=O)[C@H](CCCNC(=N)N)NC(=O)[C@@H](NC(=O)[C@H](CCCCN)NC(=O)[C@H](CCCNC(=N)N)NC(=O)[C@@H](NC(=O)[C@@H](N)Cc1ccc(O)cc1)[C@@H](C)CC)[C@@H](C)CC)C(=O)N[C@@H](CC(C)C)C(=O)N[C@@H](CCCCN)C(=O)N[C@@H](CCCCN)C(N)=O", "cell line": "SAOS-2", "method": "resazurin", "endpoint": "IC50", "result": "> 20 µM"}
{"SMILES": "CC(C)C[C@@H](NC(=O)[C@H](C)NC(=O)CNC(=O)[C@@H](NC=O)C(C)C)C(=O)N[C@@H](C)C(=O)N[C@@H](C(=O)N[C@H](C(=O)N[C@@H](C(=O)N[C@@H](Cc1c[nH]c2ccccc12)C(=O)N[C@H](CC(C)C)C(=O)N[C@@H](Cc1cccc2cc[nH]c12)C(=O)N[C@H](CC(C)C)C(=O)N[C@@H](Cc1c[nH]c2ccccc12)C(=O)N[C@H](CC(C)C)C(=O)N[C@@H](Cc1c[nH]c2ccccc12)C(=O)NCCO)C(C)C)C(C)C)C(C)C", "cell line": "MCF7", "method": "SRB", "time": "48 h", "endpoint": "GI50", "result": "0.0365 µM"}
{"SMILES": "O=C(Nc1ccc(Cl)cc1)Nc1cccc(-c2cn(Cc3ccc(Br)cc3)nn2)c1", "cell line": "MCF7", "method": "CCK-8", "tested at": "50 µM", "time": "72 h", "endpoint": "viability", "result": "86.8%"}
